Laboratory results as given in the array DNA melting data of Ke et al. (doi:10.1101/2024.01.08.574731).

Tests used:
[1] = folding enthalpy; higher = less favourable; fluorescence melt of hairpins on a sequencing array, two-state fit; conditions: sodium 0.088 M
Summary of the method: (§1)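 Cy3 fluorescence of library hairpins on a sequenced MiSeq flow cell, with annealed Cy3 and quencher oligos, was imaged in 50 mM Na-HEPES pH 8.0, 25 mM NaCl in 2.5 °C steps up to 60 °C. Signals were normalised to pre-quench Cy3 and to control variants. Melting temperature and folding enthalpy came from bootstrapped two-state fits, inverse-variance combined over four replicates. Fitted temperatures were raised by 9.35 °C to match UV melts.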

[2] = melting temperature; fluorescence melt of hairpins on a sequencing array, two-state fit, raised by 9.35 °C to match UV melts; conditions: sodium 0.088 M
Summary of the method: as §1

Sequence | folding enthalpy [1] | Tm [2]
GTTCACGAAAGTGTCAAC ((((((....)))..))) | -10.7 kcal/mol | 28.6 °C
GTTCACGGAAACGTGAGC (.(((((....))))).) | -22.2 kcal/mol | 52.1 °C
GTTCAGGGAAACCTGAAC (((((((....))))))) | -43.2 kcal/mol | 60.4 °C
GTTCATGGAAACATGGAC ((.((((....)))).)) | -27.7 kcal/mol | 46.3 °C
GTTCCACGAAAGTGAAC (((.(((....)))))) | -17.7 kcal/mol | 41.8 °C
GTTCCACGAAAGTGCAAC (((.(((....))).))) | -16.9 kcal/mol | 33.5 °C
GTTCCACGAAAGTGTAAC (((.(((....))).))) | -26.2 kcal/mol | 38.4 °C
GTTCCAGAAATGGAAC ((((((....)))))) | -32.2 kcal/mol | 53.4 °C
GTTCCAGGAAACTGAAAC (((.(((....))).))) | -19.4 kcal/mol | 30.4 °C
GTTCCAGGAAACTGGGAC ((.((((....)))).)) | -27.6 kcal/mol | 49.3 °C
GTTCCCCCGAAAGGGAAC (((..(((....)))))) | -34.7 kcal/mol | 51.6 °C
GTTCCCCGAAAGGGAAAC (((.(((....))).))) | -19.3 kcal/mol | 46.5 °C
GTTCCCGAAAGGGATAAC ((((((....)))..))) | -10.2 kcal/mol | 36.5 °C
GTTCCCGAAAGGGCAAC ((((((....))).))) | -14.7 kcal/mol | 40.4 °C
GTTCCGGGAAACCAGAAC ((((.((....)).)))) | -31.7 kcal/mol | 38.7 °C
GTTCCGGGAAACCGGAAC (((((((....))))))) | -30.1 kcal/mol | 68.7 °C
GTTCCGGGAAACCGGGAC ((.((((....)))).)) | -35.5 kcal/mol | 57.4 °C
GTTCCGGGAAACTGGGAC ((.((.(....).)).)) | -28.2 kcal/mol | 41.4 °C
GTTCCTCGAAAGAGAAC (((.(((....)))))) | -24.1 kcal/mol | 36.3 °C
GTTCCTGGAAACAGGGAC ((.((((....)))).)) | -35.1 kcal/mol | 50.8 °C
GTTCGACGAAAGTCTAAC (((.(((....))).))) | -24.8 kcal/mol | 42.5 °C
GTTCGAGCGAAAGCTAAC (((..(((....)))))) | -7.3 kcal/mol | 24.6 °C
GTTCGAGGAAACTCAAAC (((.(((....))).))) | -13.8 kcal/mol | 31 °C

Sequence | folding enthalpy [1] | Tm [2]
GTTCGAGGAAACTCGGAC ((.((((....)))).)) | -40.9 kcal/mol | 51.3 °C
GTTCGCCCGAAAGGGAAC (((..(((....)))))) | -13.9 kcal/mol | 35.9 °C
GTTCGCCGAAAGGCTAAC (((.(((....))).))) | -19.6 kcal/mol | 44.7 °C
GTTCGCGAAAGCGCAAC ((((((....))).))) | -13.9 kcal/mol | 45.6 °C
GTTCGCGAAAGCGCTAAC ((((((....)))..))) | -9.92 kcal/mol | 25.1 °C
GTTCGCGAAAGCGGAAC ((((((....))).))) | -17.6 kcal/mol | 54.4 °C
GTTCGCGAAAGCGTGAAC ((((((....)))..))) | -13 kcal/mol | 40.5 °C
GTTCGCGAAAGCGTTAAC ((((((....)))..))) | -10.9 kcal/mol | 27.8 °C
GTTCGCGGAAACGCGAGC (.(((((....))))).) | -15.7 kcal/mol | 59.2 °C
GTTCGCGGAAACGCGGAC ((.((((....)))).)) | -26.6 kcal/mol | 60.7 °C
GTTCGGCGAAAGCCAAAC (((.(((....))).))) | -15.5 kcal/mol | 46.5 °C
GTTCGGGGAAACTCGAAC (((((.(....).))))) | -30.8 kcal/mol | 51.3 °C
GTTCGTGGAAACATGGAC ((.(.((....)).).)) | -16.1 kcal/mol | 34.7 °C
GTTCTACGAAAGTAAAC (((.(((....)))))) | -10.8 kcal/mol | 27.6 °C
GTTCTAGGAAACTAGAGC (.(((((....))))).) | -24.7 kcal/mol | 35.6 °C
GTTCTCCGAAAGGACAAC (((.(((....))).))) | -15.6 kcal/mol | 30 °C
GTTCTCGAAAGAGAGAAC ((((((....)))..))) | -25.1 kcal/mol | 46.4 °C
GTTCTCGAAAGAGCAAC ((((((....))).))) | -17 kcal/mol | 32.7 °C
GTTCTCGAAAGAGGTAAC ((((((....)))..))) | -8.25 kcal/mol | 22.7 °C
GTTCTCGGAAACGAGAGC (.(((((....))))).) | -27.5 kcal/mol | 48.2 °C
GTTCTCTCGAAAGAGAAC (((..(((....)))))) | -34.5 kcal/mol | 51.1 °C
GTTCTGAAAAGAAC (((((....))))) | -27.5 kcal/mol | 47 °C
GTTCTGCGAAAGCATAAC (((.(((....))).))) | -25 kcal/mol | 43.7 °C

Sequence | folding enthalpy [1] | Tm [2]
GTTCTGGCGAAAGCCAAC (((..(((....)))))) | -7.18 kcal/mol | 19.8 °C
GTTCTGGGAAACCAGAGC (.(((((....))))).) | -24.2 kcal/mol | 46.3 °C
GTTCTGGGAAACTAGAGC (.(((.(....).))).) | -8.92 kcal/mol | 24.9 °C
GTTCTTCCGAAAGGAAAC (((..(((....)))))) | -13.6 kcal/mol | 27.5 °C
GTTCTTCGAAAGAATAAC (((.(((....))).))) | -15.6 kcal/mol | 33.6 °C
GTTCTTGAAAAAGAAC ((((((....)))))) | -34.2 kcal/mol | 46.9 °C
GTTCTTGGAAACAGGAAC ((((.((....)).)))) | -34.1 kcal/mol | 39.9 °C
GTTGAACCGAAAGGTAAC (((..(((....)))))) | -12.9 kcal/mol | 31.1 °C
GTTGAAGGAAACTCCAAC ((((.((....)).)))) | -17.5 kcal/mol | 29.5 °C
GTTGAAGGAAACTTCAAC (((((((....))))))) | -51.5 kcal/mol | 54.2 °C
GTTGACGAAAGTCAAAAC ((((((....)))..))) | -11.5 kcal/mol | 38.4 °C
GTTGACGAAAGTCATAAC ((((((....)))..))) | -12.9 kcal/mol | 33.5 °C
GTTGACGAAAGTCGCAAC ((((((....)))..))) | -13.3 kcal/mol | 31 °C
GTTGACGAAAGTCGGAAC ((((((....)))..))) | -8.87 kcal/mol | 32.7 °C
GTTGACGAAAGTCTCAAC ((((((....)))..))) | -9.94 kcal/mol | 28 °C
GTTGACGAAAGTCTTAAC ((((((....)))..))) | -10 kcal/mol | 28.1 °C
GTTGAGACGAAAGTCAAC (((..(((....)))))) | -15.6 kcal/mol | 38.4 °C
GTTGAGCGAAAGCTAAAC (((.(((....))).))) | -26.5 kcal/mol | 48 °C
GTTGAGGGAAACCTTAAC (((.(((....))).))) | -31.4 kcal/mol | 37 °C
GTTGAGGGAAACCTTGAC ((..(((....)))..)) | -12 kcal/mol | 29.7 °C
GTTGAGGGAAACTTCAAC (((((.(....).))))) | -33.6 kcal/mol | 40.5 °C
GTTGATGAAAATCAAC ((((((....)))))) | -33.9 kcal/mol | 52.4 °C
GTTGCACCGAAAGGTAAC (((..(((....)))))) | -14.4 kcal/mol | 30.4 °C

Sequence | folding enthalpy [1] | Tm [2]
GTTGCAGCGAAAGCTAAC (((..(((....)))))) | -11.6 kcal/mol | 29.2 °C
GTTGCAGGAAACTACAAC ((((.((....)).)))) | -27.6 kcal/mol | 37 °C
GTTGCCGAAAGGCACAAC ((((((....)))..))) | -8.02 kcal/mol | 35.7 °C
GTTGCCGAAAGGCCGAAC ((((((....)))..))) | -7.22 kcal/mol | 27.1 °C
GTTGCCGGAAACGGCAGC (.(((((....))))).) | -14.4 kcal/mol | 57.5 °C
GTTGCGCCGAAAGGCAAC (((..(((....)))))) | -13.2 kcal/mol | 42.4 °C
GTTGCGCGAAAGCGTAAC (((.(((....))).))) | -29.8 kcal/mol | 58.1 °C
GTTGCTCGAAAGAGAAAC (((.(((....))).))) | -32.3 kcal/mol | 48 °C
GTTGCTCGAAAGAGGAAC (((.(((....))).))) | -38.2 kcal/mol | 53.9 °C
GTTGCTGGAAACAGTGAC ((..(((....)))..)) | -28.4 kcal/mol | 39.2 °C
GTTGGACGAAAGTCGAAC (((.(((....))).))) | -16.8 kcal/mol | 49.1 °C
GTTGGAGGAAACTCCAAC (((((((....))))))) | -36 kcal/mol | 60.8 °C
GTTGGAGGAAACTTCGAC ((.(.((....)).).)) | -24.3 kcal/mol | 34.2 °C
GTTGGATCGAAAGATAAC (((..(((....)))))) | -6.79 kcal/mol | 27.3 °C
GTTGGCCGAAAGGCAAAC (((.(((....))).))) | -21.8 kcal/mol | 56.8 °C
GTTGGCGAAAGCCATAAC ((((((....)))..))) | -10.2 kcal/mol | 35.7 °C
GTTGGCGAAAGCCGAAC ((((((....))).))) | -13.8 kcal/mol | 50.5 °C
GTTGGCGAAAGCCTCAAC ((((((....)))..))) | -10.6 kcal/mol | 29.9 °C
GTTGGCGGAAACGCTAAC (((.(((....))).))) | -30.9 kcal/mol | 53.1 °C
GTTGGGAAACCAAC (((((....))))) | -27.9 kcal/mol | 51.7 °C
GTTGGGCCGAAAGGCAAC (((..(((....)))))) | -15.3 kcal/mol | 45.4 °C
GTTGGGGGAAACCCCAAC (((((((....))))))) | -45.9 kcal/mol | 65.6 °C
